# Hits are enriched below; roughly 1.7% of the tested compounds scored in any of these assays.
# SUMO1-SIM PPI = modulators of SUMO1 protein-protein interactions, primary screen, biochemical, uHTS; inhibition, % at 20 µM; actives 0.33% (n = 360,000); SUMO1 binding to a labelled peptide, TR-FRET, 1 h; AID 602429, 2012; in the data active means inhibition above about 37%
# Target sequence (P63165 whole entry, looked up): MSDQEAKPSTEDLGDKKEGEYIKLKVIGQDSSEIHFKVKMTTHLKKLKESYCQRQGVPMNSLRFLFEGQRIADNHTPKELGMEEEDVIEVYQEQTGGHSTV
# STEP block = STEP phosphatase inhibitors, primary screen, biochemical, fluorescence intensity, uHTS; inhibition, % at 20 µM; recombinant STEP, OMFP fluorogenic substrate; actives 0.25% (n = 360,000); Tyrosine-protein phosphatase non-receptor type 5 (Homo sapiens), P54829;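 active means inhibition at 20 µM, scaled per plate between control wells, above about 37%, limit read from the data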;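 further: 0% = DMSO with enzyme and substrate and 100% = substrate only without enzyme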
#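 System: STEP (striatal-enriched tyrosine phosphatase) enzyme, cell-free; medium: Bis-Tris pH 6.0 buffer with DTT, detergent; dosing: 20 µM, 1% DMSO; times: reaction 20 min, ambient temperature; detection: fluorescence, 480/540 nm; read-out basis: normalized % inhibition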
# DNMT1 block = human DNMT1 methyltransferase inhibitors, primary screen, biochemical, molecular beacon, fluorescence, HinP1I cleavage, uHTS | inhibition (reported as % activation of signal), % at 10 µM | actives 0.83% (n = 360,000) | AID 588458, 2011 | DNA (cytosine-5)-methyltransferase 1 (Homo sapiens), P26358; in the data active means inhibition above about 50%
# LMPTP block = LMPTP phosphatase inhibitors, primary screen, biochemical, fluorescence intensity, uHTS | Low molecular weight phosphotyrosine protein phosphatase (Homo sapiens), P24666 | recombinant LMPTP-A, OMFP fluorogenic substrate | inhibition, % at 20 µM | actives 0.22% (n = 360,000);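 active means compounds that cut the enzyme signal by at least half of the control window in the single-dose screen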;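 further: plate controls were DMSO wells with enzyme plus substrate for no effect and substrate without enzyme for full effect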
# Target sequence (P24666 whole entry, looked up): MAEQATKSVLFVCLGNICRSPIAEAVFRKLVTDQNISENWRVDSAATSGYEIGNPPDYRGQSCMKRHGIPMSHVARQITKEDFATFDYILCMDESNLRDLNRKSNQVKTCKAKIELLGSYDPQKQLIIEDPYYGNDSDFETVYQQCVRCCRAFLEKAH
#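 Test system – LMPTP-A phosphatase enzyme · Quantity – 0.625 nM LMPTP-A final · Reagent – OMFP substrate, 400 µM final · Dosing – one test concentration per compound, 20 µM, with 3% DMSO overall · Timing – 50 min enzyme reaction at room temperature, protected from light · Detection – fluorescence intensity · Controls – substrate-only low control, DMSO enzyme-plus-substrate high control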
# Scp-1 inhibitor = Scp-1 phosphatase inhibitors, primary screen, biochemical, colorimetric, uHTS; Carboxy-terminal domain RNA polymerase II polypeptide A small phosphatase 1 (Homo …; Recombinant Scp1, phosphopeptide, malachite green phosphate absorbance; inhibition, % at 20 µM; actives 0.88% (n = 340,000); AID 493091, 2011;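 active means inhibition above about 50% at 20 µM, limit read from the data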;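 further: plate controls were DMSO wells with enzyme for no effect and wells lacking enzyme for full effect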
# Target sequence (Q9GZU7 76-261 limits assumed): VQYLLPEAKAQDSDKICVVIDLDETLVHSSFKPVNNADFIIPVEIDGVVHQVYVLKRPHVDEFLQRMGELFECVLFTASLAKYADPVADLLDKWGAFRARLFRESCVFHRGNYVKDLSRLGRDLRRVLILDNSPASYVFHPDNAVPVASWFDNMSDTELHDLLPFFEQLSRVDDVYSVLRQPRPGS
#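 System: SCP-1 catalytic domain; Reagent: Phospho 17-mer peptide substrate; Doses: one concentration, 20 µM, with 1.0% DMSO; Incubation: 45 min room-temperature reaction, 5 min colour, 30 min stabiliser; Signal: Phosphate-binding colour reagent, absorbance read at 630 nm.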
# Scp1 confirm = Scp-1 phosphatase inhibitors, retest, confirmation, biochemical, colorimetric, single concentration. AID 540281, 2011. actives 61% (n = 2,500). shares compounds with Scp-1 inhibitor. inhibition, % at 20 µM. recombinant SCP-1 catalytic domain, phosphate release, malachite green absorbance;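 further: plate controls were DMSO with enzyme for no effect and buffer wells lacking enzyme for full effect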
# MG interference = colorimetric readout interference by compounds, confirmation, artefact control for Scp-1 inhibitor project, biochemical, single concentration; 2,500 tested, under 10 active; apparent inhibition (interference), % at 20 µM; shares compounds with Scp-1 inhibitor; Colorimetric interference counterscreen, malachite green absorbance 630 nm; AID 540313, 2011;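 further: compounds added after enzyme reaction finished so only phosphate colour detection is probed; plate controls were DMSO wells with completed Scp-1 reaction for no effect and substrate wells lacking enzyme for full effect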
# Scp1 DSF = Scp-1 binding by thermal shift, confirmation, orthogonal assay for Scp-1 inhibitor project, biophysical, differential scanning fluorimetry. shares compounds with Scp-1 inhibitor. actives 25% (n = 1,500). AID 540329, 2011. thermal shift relative to vanadate control, % at 40 µM. Recombinant SCP1, Sypro Orange thermal shift Tm;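 active means substances whose mean melting-temperature shift, as a percentage of the reference inhibitor's shift, reaches about 5.3%, limit read from the data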;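 further: 0% = Tm of DMSO wells and 100% = Tm with sodium orthovanadate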
# An asterisk follows results filed as active; nt = no result given.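 How the source made its calls, unless noted: active means inhibition of at least 30% at 20 µM; inactive means the rest.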
SMILES,SUMO1-SIM PPI,STEP block,DNMT1 block,LMPTP block,Scp-1 inhibitor,Scp1 confirm,MG interference,Scp1 DSF
O=C(CSc1nnc2scc(-c3ccccc3)n12)Nc1nsc(-c2ccccc2)n1,4,7,17,8,71*,74*,-8,-19
O=C(Nc1ccc(O)c(-c2nc3ccccc3s2)c1)c1cc(=O)c2ccccc2o1,6,38,31,52*,80*,68*,-14,2
COC(=O)[C@@]12C[C@@H](CC(=O)NCCCCc3ccccc3)C(=O)N(Cc3ccc4c(c3)OCO4)C1=CCC(C)(C)C2,6,nt,nt,9,nt,nt,nt,nt
C[C@H](CO)N1C[C@H](C)[C@@H](CN(C)Cc2ccncc2)Oc2c(NS(=O)(=O)c3cn(C)cn3)cccc2C1=O,0,0,4,-1,57*,4,-9,nt
CCC(=O)Nc1cccc(C2=NN(c3ccccc3)C(c3ccc(OC)cc3)C2)c1 (configuration not stated),-6,9,-6,3,12,nt,nt,nt
COc1ccc(CN(C)C(=O)C(Cc2ccccc2)NC(=O)c2ccccc2)c(OC)c1 (configuration not stated),-1,3,2,3,6,nt,nt,nt
O=c1c2ccccc2oc2nc(-c3ccco3)n(Cc3ccccc3)c(=O)c12,-18,2,8,2,50*,56*,-1,-1
O=C1C2C3C=CC(C2C(=O)N1c1nccs1)C1C(=O)N(c2nccs2)C(=O)C31 (configuration not stated),3,1,3,-2,5,nt,nt,nt
O=C(NS(=O)(=O)c1ccccc1)c1cccc(Br)c1,5,-2,2,-2,62*,-5,-10,nt
CNC(=O)C(=O)Nc1ccc2c(c1)N(S(=O)(=O)c1cccs1)CCC2,7,-2,0,0,54*,-22,-18,nt
CCc1nnc(NC(=O)CSc2nnc(C(C)NC(=O)c3ccccc3F)n2C)s1 (configuration not stated),2,-1,0,0,-10,nt,nt,nt
COc1ccc(CNC(=O)c2nnn(Cc3ccc(OC)cc3)c2N)cc1,7,0,0,0,-8,nt,nt,nt
CC1(C)CC[C@]2(C(=O)O)CC[C@]3(C)C(=CCC4[C@@]5(C)CC[C@H](O)C(C)(C)C5CC[C@]43C)C2C1 (some centres not stated),5,nt,78*,25,56*,17,4,nt
O=C(Cc1cccc2ccccc12)NN1C(=O)CSC1=S,11,1,-9,-2,-9,nt,nt,nt
COCCn1ccc2c(OCC(=O)NCCc3ccccc3)cccc2c1=O,8,-2,0,0,-5,nt,nt,nt
Cc1cc(C)c(NC(=O)CN(C)S(=O)(=O)c2ccc3c(c2)n(C)c(=O)c(=O)n3C)c(C)c1,2,-1,2,-1,-6,-18,-14,nt
O=C(Cc1ccc(Br)cc1)NNC(=O)Nc1ccc(Cl)cc1,3,1,26,0,63*,62*,-3,4
CCN(CC(=O)N1CCC(C(N)=O)CC1)S(=O)(=O)c1cc(Cl)ccc1Cl,7,3,-10,0,5,nt,nt,nt
CC1CCN(S(=O)(=O)c2ccc(NC(=O)Cc3cccs3)cc2)CC1,2,0,25,3,77*,60*,-26,5.8*
